Experimental data as given in ChEMBL document CHEMBL4270546, “A novel Anti-Cancer Stem Cells compound optimized from the natural symplostatin 4 scaffold inhibits Wnt/β-catenin signaling pathway” (Eur J Med Chem, 2018).
The source made the active and inactive calls. The rule behind the calls is not given here.

How the values were obtained:
4T1 = test: Antiproliferative activity against mouse 4T1 cells after 48 hrs by MTT assay; assay type: functional, cell-based; settings: 4T1, 48 h
A-375 [1] = test: Induction of apoptosis in human A375 cells assessed as late apoptotic cells at 1 uM after 48 hrs by Annexin V-FITC/propidium iodide staining based flow cytometry (reference value: 2.7%); assay type: functional
B16-F10 [2] = test: Antimigratory activity against mouse B16F10 cells at 0.25 uM after 24 hrs by transwell migration assay; assay type: functional, cell-based
In short: (§1)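 Cells seeded in the upper chamber of a transwell and incubated with compound (0.25 μM) for 24 h. Cells migrated to the lower chamber were imaged and counted against an untreated control. Mean ± sd, n = 3, two-way ANOVA.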

MCF7 = test: Antiproliferative activity against human MCF7 cells after 48 hrs by MTT assay; assay type: functional, cell-based; settings: MCF7, 48 h
B16-F10 [3] = test: Induction of apoptosis in mouse B16F10 cells assessed as late apoptotic cells at 2 uM after 48 hrs by Annexin V-FITC/propidium iodide staining based flow cytometry (reference value: 0.303%); assay type: functional
A-375 [4] = test: Antiproliferative activity against human A375 cells after 48 hrs by MTT assay; assay type: functional, cell-based; settings: A-375, 48 h
A-375 [5] = test: Induction of apoptosis in human A375 cells assessed as upregulation of activated caspase-3 protein expression at 0.5 to 4 uM after 48 hrs by Western blot analysis; assay type: functional, cell-based
In short: (§2)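 Cells treated with compound at different concentrations (0.5-4 μM) for 48 h. Lysates probed by Western blot for cleaved PARP, active caspase-3, Bax and p53.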

B16-F10 [6] = test: Induction of apoptosis in mouse B16F10 cells assessed as upregulation of Bax expression after 48 hrs by Western blot analysis
B16-F10 [7] = test: Induction of apoptosis in mouse B16F10 cells after 48 hrs by Annexin V-FITC/propidium iodide staining based flow cytometry; assay type: functional, cell-based
A-375 [8] = test: Induction of apoptosis in human A375 cells after 48 hrs by Annexin V-FITC/propidium iodide staining based flow cytometry; assay type: functional, cell-based
B16-F10 [9] = test: Inhibition of ALDH+ subpopulation of mouse B16F10 cells assessed as ALDH+ cells at 0.25 after 48 hrs by flow cytometry (reference value: 26.7%); assay type: functional; parameters: scale not given: the % may be the effect or the level left
A-375 [10] = test: Induction of apoptosis in human A375 cells assessed as late apoptotic cells at 2 uM after 48 hrs by Annexin V-FITC/propidium iodide staining based flow cytometry (reference value: 2.7%); assay type: functional
B16-F10 [11] = test: Induction of apoptosis in mouse B16F10 cells assessed as live cells at 2 uM after 48 hrs by Annexin V-FITC/propidium iodide staining based flow cytometry (reference value: 97.6%); assay type: functional
MDA-MB-231 = test: Antiproliferative activity against human MDA-MB-231 cells after 48 hrs by MTT assay; assay type: functional, cell-based; settings: MDA-MB-231, 48 h
A-375 [12] = test: Antimigratory activity against human A375 cells at 0.25 uM after 24 hrs by transwell migration assay; assay type: functional, cell-based; in short: as §1
A549 = test: Antiproliferative activity against human A549 cells after 48 hrs by MTT assay; assay type: functional, cell-based; settings: A549, 48 h
B16-F10 [13] = test: Induction of apoptosis in mouse B16F10 cells assessed as late apoptotic cells at 1 uM after 48 hrs by Annexin V-FITC/propidium iodide staining based flow cytometry (reference value: 0.303%); assay type: functional
B16-F10 [14] = test: Induction of apoptosis in mouse B16F10 cells assessed as upregulation of cleaved PARP expression at 0.5 to 4 uM after 48 hrs by Western blot analysis; assay type: functional, cell-based; in short: as §2
A-375 [15] = test: Induction of apoptosis in human A375 cells assessed as necrotic cells at 1 uM after 48 hrs by Annexin V-FITC/propidium iodide staining based flow cytometry (reference value: 2.39%); assay type: functional
A-375 [16] = test: Induction of apoptosis in human A375 cells assessed as live cells at 1 uM after 48 hrs by Annexin V-FITC/propidium iodide staining based flow cytometry (reference value: 93.6%); assay type: functional
B16-F10 [17] = test: Anti-invasive activity against mouse B16F10 cells at 0.25 uM after 24 hrs by matrigel invasion assay; assay type: functional, cell-based
In short: (§3)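 Cells seeded in the upper chamber of a transwell with a Matrigel-precoated filter, incubated with compound (0.25 μM) for 24 h. Invaded cells imaged and counted against an untreated control. Mean ± sd, n = 3, two-way ANOVA.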

A-375 [18] = test: Anti-invasive activity against human A375 cells at 0.25 uM after 24 hrs by matrigel invasion assay; assay type: functional, cell-based; in short: as §3
B16-F10 [19] = test: Induction of apoptosis in mouse B16F10 cells assessed as necrotic cells at 2 uM after 48 hrs by Annexin V-FITC/propidium iodide staining based flow cytometry (reference value: 1.86%); assay type: functional
B16-F10 [20] = test: Inhibition of CD133+ sub-population of mouse B16F10 cells assessed as CD133+ cells at 0.5 after 48 hrs by flow cytometry (reference value: 7.23%); assay type: functional; parameters: scale not given: the % may be the effect or the level left
A-375 [21] = test: Inhibition of ALDH+ subpopulation of human A375 cells assessed as ALDH+ cells at 0.25 after 48 hrs by flow cytometry (reference value: 25.7%); assay type: functional; parameters: scale not given: the % may be the effect or the level left
Homo sapiens = species: Homo sapiens; test: Inhibition of Wnt/beta-catenin signaling pathway (unknown origin) expressed in human 293T cells assessed as inhibition of TCF/LEF activity up to 100 uM after 48 hrs by luciferase reporter gene assay; assay type: cell-based
In short: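 293T cells transfected with a TCF/LEF reporter plasmid were treated with compound at different concentrations for 48 h. Luciferase activity was measured and normalized to Renilla luciferase activity.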

B16-F10 [22] = test: Inhibition of CD133+ sub-population of mouse B16F10 cells assessed as CD133+ cells at 0.25 after 48 hrs by flow cytometry (reference value: 7.23%); assay type: functional; parameters: scale not given: the % may be the effect or the level left
A-375 [23] = test: Inhibition of CD133+ sub-population of human A375 cells assessed as CD133+ cells at 0.5 after 48 hrs by flow cytometry (reference value: 4.54%); assay type: functional; parameters: scale not given: the % may be the effect or the level left
B16-F10 [24] = test: Induction of apoptosis in mouse B16F10 cells assessed as upregulation of activated caspase-3 protein expression at 0.5 to 4 uM after 48 hrs by Western blot analysis; assay type: functional, cell-based; in short: as §2
B16-F10 [25] = test: Induction of apoptosis in mouse B16F10 cells assessed as necrotic cells at 1 uM after 48 hrs by Annexin V-FITC/propidium iodide staining based flow cytometry (reference value: 1.86%); assay type: functional
A-375 [26] = test: Induction of apoptosis in human A375 cells assessed as early apoptotic cells at 2 uM after 48 hrs by Annexin V-FITC/propidium iodide staining based flow cytometry (reference value: 1.13%); assay type: functional
A-375 [27] = test: Induction of apoptosis in human A375 cells assessed as early apoptotic cells at 1 uM after 48 hrs by Annexin V-FITC/propidium iodide staining based flow cytometry (reference value: 1.13%); assay type: functional
A-375 [28] = test: Induction of apoptosis in human A375 cells assessed as live cells at 2 uM after 48 hrs by Annexin V-FITC/propidium iodide staining based flow cytometry (reference value: 93.6%); assay type: functional
PANC-1 = test: Antiproliferative activity against human PANC1 cells after 48 hrs by MTT assay; assay type: functional, cell-based; settings: PANC-1, 48 h
B16-F10 [29] = test: Induction of apoptosis in mouse B16F10 cells assessed as live cells at 1 uM after 48 hrs by Annexin V-FITC/propidium iodide staining based flow cytometry (reference value: 97.6%); assay type: functional

SMILES: CC[C@H](C)[C@H](NC(=O)OCc1ccccc1)C(=O)N[C@@H](CC(C)C)C(=O)N[C@@H](CC(C)C)C(=O)N[C@@H](C)/C=C/C(=O)N1C(=O)C=C(OC)[C@@H]1C(C)C
- IC50 (4T1): 946 nM
- Activity (A-375 [1]): 4.48%
- Activity (B16-F10 [2]): Active
- IC50 (MCF7): 2540 nM
- Activity (B16-F10 [3]): 32.9%
- IC50 (A-375 [4]): 801 nM
- Activity (A-375 [5]): Active
- Bax upregulation (B16-F10 [6]): Dose-dependent effect
- Activity (B16-F10 [7]): Dose-dependent effect
- Activity (A-375 [8]): Dose-dependent effect
- Activity (B16-F10 [9]): 17.6%
- Activity (A-375 [10]): 8.11%
- Activity (B16-F10 [11]): 31.5%
- IC50 (MDA-MB-231): 922 nM
- Activity (A-375 [12]): Active
- IC50 (A549): 4660 nM
- Activity (B16-F10 [13]): 4.05%
- Activity (B16-F10 [14]): Active
- Activity (A-375 [15]): 4.16%
- Activity (A-375 [16]): 97.9%
- Activity (B16-F10 [17]): Active
- Activity (A-375 [18]): Active
- Activity (B16-F10 [19]): 3.92%
- Activity (B16-F10 [20]): 1.7%
- Activity (A-375 [21]): 13.3%
- inhibition (Homo sapiens): Active
- Activity (B16-F10 [22]): 2.31%
- Activity (A-375 [23]): 0.867%
- Activity (B16-F10 [24]): Active
- Activity (B16-F10 [25]): 1.37%
- Activity (A-375 [26]): 9.68%
- Activity (A-375 [27]): 3.49%
- Activity (A-375 [28]): 79.3%
- IC50 (PANC-1): 435 nM
- Activity (B16-F10 [29]): 85%
